# Source: the RNAGym collection of RNA variant scans (doi:10.1126/science.aae0568)
# Fewer inactive variants are shown than the library holds.
# B1: tRNA (parent)
# chain: GUUCCGUUGGCGUAAUGGUAACGCGUCUCCCUCCUAAGGAGAAGACUGCGGGUUCGAGUCCCGUACGGAACG
# Variants of: B1
# Experiment: yeast fitness relative to wild type (ratio to wild type); higher = fitter; tRNA-Arg(CCU), competitive growth, 37 C, YPD
# Method in brief: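 For this measurement, the tRNA-Arg(CCU) gene was varied by chemical synthesis at a 3% per-site mutation rate across 69 sites, and each variant was placed at the native genomic locus in Saccharomyces cerevisiae. The pooled strains went through a 24-hour competition in YPD at 37°C in six parallel replicates, with amplicons from start and end populations read by 100-nucleotide paired-end sequencing. Darwinian fitness relative to wild type followed from the change in each genotype's frequency. Genotypes needed ≥ 100 starting reads, and estimates < 0.5 were set to 0.5.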
row,Variant,yeast fitness
1,G18A C34A C60A,≤ 0.5
2,G18A C34U A43C,≤ 0.5
3,G18A G51C A65U,≤ 0.5
4,G18A U32A U53C,≤ 0.5
5,G18A A21C G23U U32A A42U G48C,≤ 0.5
6,G18A C34G G48C C49U,0.698
7,G18A A36G A42U A70C,0.784
8,G18A C29U C31A A65G,≤ 0.5
9,G17C U19C G68U,0.569
10,G17C G68C,0.614
11,G18A U19A C27G G39C,≤ 0.5
12,G18A A21C A37C C66A,0.695
13,G18A U19A G63A,≤ 0.5
14,G18C A36G,0.769
15,G18C A36U,0.551
16,G18C C24A U32C,0.55
17,G18A C46A G51C C60U,≤ 0.5
18,G18A C62G,0.676
19,G18A C62U,0.712
20,G18A C31G A40G G52C,≤ 0.5
21,G18A U19C C22U,0.641

row,Variant,yeast fitness
1,G18A C30A C34G,≤ 0.5
2,G18A A21G C66U,≤ 0.5
3,G18A C29A,0.539
4,G18A C27U U28C C31A C55G,≤ 0.5
5,G18A C30U,0.709
6,G17C U64A,0.662
7,G17C U64C,0.845
8,G18A C34U A43C U53G G68C,≤ 0.5
9,G18A G52C G67U A69U,≤ 0.5
10,G18A C33U A42G,0.54
11,G18C A36U A57U,≤ 0.5
12,G18A C34A A37U,≤ 0.5
13,G18A C29G A37G,0.598
14,G18A G50A C62G,≤ 0.5
15,G18A C34U G39C,≤ 0.5
16,G18C A21G C27A C30U G38A,0.547
17,G18C A36U A70U,≤ 0.5
18,G18C A21U C27U,≤ 0.5
19,G17C U19A C24G U26A C34U A69U,≤ 0.5
20,G18A C49A,0.606
21,G18A C49G,0.74

row,Variant,yeast fitness
1,G18A A20U U59G,≤ 0.5
2,G18C A45U G50C C55G U64C,≤ 0.5
3,G17C U19C,0.785
4,G18A A45U C55A,≤ 0.5
5,G18A G23C C29U C31G,≤ 0.5
6,G18A C46A U64C,0.535
7,G18A A20U C60A,≤ 0.5
8,G18C A43C G52A,0.502
9,G17C U28G G48A,0.558
10,G18A G44A G68A,≤ 0.5
11,G18C C22U C61U,≤ 0.5
12,G18A A37C A42C C55U,≤ 0.5
13,G18A A69U,0.896
14,G17U C55U A70G,≤ 0.5
15,G18A C34A C46U,0.692
16,G18A A20G U54A A70G,≤ 0.5
17,G18A C29U U35C G52C,≤ 0.5
18,G18A C24G G39C,≤ 0.5
19,G17C G52C,≤ 0.5
20,G18A C30G A37U C55G,≤ 0.5
21,G18A C30A G58A G68U,≤ 0.5

row,Variant,yeast fitness
1,G18C C24U A40U C55U U59A,0.501
2,G18A C27U U28C C31A C55G C61A,0.572
3,G17C U19A C49G C66U,≤ 0.5
4,G17C U32A C66U A70G,≤ 0.5
5,G18A U35A A40G C61U,≤ 0.5
6,G18A G23C C30G A36U C60G,≤ 0.5
7,G18A C22G,0.856
8,G18A C22A,0.805
9,G18A C33U U53A C55A,0.523
10,G17C U28A,0.554
11,G18A C61G,0.681
12,G18A C61U,0.696
13,G17C U53G,≤ 0.5
14,G18A A21U U32A,0.593
15,G18C A69C,0.642
16,G18A G50C G58C C60U C66G,≤ 0.5
17,G17U A69C A70G,0.643
18,G18A U26A C27U C49U G58A A65G,≤ 0.5
19,G18A C27U C34G G48C C49U,≤ 0.5
20,G18A C29U G52C,≤ 0.5
21,G17U G25A G50A G63C,≤ 0.5
